Assay results published in PMC10325562 (Circulation, 2023).
“Also recorded” adds a separate entry of the source. Like-named read-outs stand apart in the source and are kept apart here.

Tests used:
[1] = Standard genotoxicity/mutagenicity assessments
[2] = Passive permeability in MDCKII cells; conditions: MDCK, pH 7.4
[3] = Study-001 safety and tolerability; type: in vivo, human
Procedure, shortened: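 Single-center, randomized, double-blind, placebo-controlled, single-ascending oral dose study in healthy males aged 18–50. The test compound was given alone, with Labrasol or with sodium caprate. Dosing was fasted except one group after a high-fat breakfast. Escalations were ≥4 days apart, with ≥7-day washout per participant and safety review through ≥24 h. Monitoring covered AEs, physical exam, laboratory safety, 12-lead ECG and vital signs.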

[4] = Oral bioavailability in cynomolgus monkeys with permeation enhancer; type: in vivo; conditions: formulated with an established PE
Solubility = type: physicochemical
[5] = Study-003 multiple oral dose plasma pharmacokinetics; type: in vivo, human; conditions: for Accumulation ratio (Day 14/Day 1) AUC0-24 / Accumulation ratio (Day 14/Day 1) C24 / Accumulation ratio (Day 14/Day 1) Cmax: (90% CI); for level at time molar at 24 h: both, plasma, po; for level at time molar at 24 h / AUC(0-t) / Cmax / Tmax / half-life: human; for AUC(0-t) / Cmax / Tmax / half-life: in vivo
[6] = Study-003 safety and tolerability; type: in vivo, human
monkeys = test: Safety pharmacology and 1-month repeat-dose toxicity studies, monkeys; type: in vivo; conditions: safety pharmacology and 1-month repeat-dose toxicity
rats = test: Safety pharmacology and 1-month repeat-dose toxicity studies, rats; type: in vivo; conditions: safety pharmacology and 1-month repeat-dose toxicity
[7] = Study-001 single oral dose plasma pharmacokinetics; type: in vivo, human; conditions: 200 mg single dose
PCSK9 in human plasma = PCSK9 in human plasma (Homo sapiens, UniProt Q8NBP7); test: In vitro titration of PCSK9 in human plasma; type: binding
Chain of PCSK9 in human plasma (Q8NBP7 153-692): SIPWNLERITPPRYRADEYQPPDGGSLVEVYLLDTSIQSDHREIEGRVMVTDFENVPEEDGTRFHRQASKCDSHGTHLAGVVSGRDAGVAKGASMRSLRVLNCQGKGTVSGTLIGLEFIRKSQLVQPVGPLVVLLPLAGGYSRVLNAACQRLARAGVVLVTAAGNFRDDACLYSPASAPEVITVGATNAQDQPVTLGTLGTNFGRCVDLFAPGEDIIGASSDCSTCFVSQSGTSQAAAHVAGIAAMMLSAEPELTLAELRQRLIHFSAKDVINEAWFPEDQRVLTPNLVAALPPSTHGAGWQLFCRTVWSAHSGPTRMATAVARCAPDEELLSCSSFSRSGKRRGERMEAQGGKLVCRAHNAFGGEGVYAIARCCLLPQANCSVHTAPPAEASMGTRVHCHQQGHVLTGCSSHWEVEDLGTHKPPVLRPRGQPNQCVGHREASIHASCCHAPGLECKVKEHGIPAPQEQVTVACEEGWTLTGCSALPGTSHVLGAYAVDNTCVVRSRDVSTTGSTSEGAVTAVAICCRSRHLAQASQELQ
Procedure, shortened: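 Pooled EDTA-anticoagulated plasma (human, n=20 donors; or cynomolgus monkey) spiked with test compound at 0, 0.3, 1, 3, 5, 10, 50, 100, 500 and 1000 nM, from 0.1 mM DMSO stocks. Incubated 30 min at 25°C. Target engagement measured on 50 μL aliquots by affinity capture, enzymatic digestion and LC-MS/MS.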

[8] = 10 mg once daily 30 min post-meal + 360 mg sodium caprate, n=6
[9] = 10 mg once daily fasted + 360 mg sodium caprate, n=8
[10] = 20 mg once daily fasted + 360 mg sodium caprate, n=9

SMILES: COc1ccc(C[C@@H]2NC(=O)[C@H]([C@@H](C)O)NC(=O)[C@@H]3[C@@H]4CCN3C(=O)[C@@H]3Cc5cn(c6ccc(F)cc56)CCCCCCN(Cc5ccc(cc5)CCNC(=O)[C@]5(C)CCCN5C2=O)C(=O)CCC(=O)N[C@@H](C)C(=O)N[C@H](CNC(=O)CCCCC[N+](C)(C)C)C(=O)N[C@@H](Cc2cccc(c2)CNC(=O)CO4)C(=O)N3)cc1 [MK-0616]
- Genotoxicity / mutagenicity [1]: not genotoxic or mutagenic
- Papp [2]: 0.71 ×10⁻⁶ cm/s
- Deaths or serious AEs ([3]; Study-001): No deaths or serious AEs
- Participants with ≥1 AE ([3]; Study-001, n=28 of n=51 administered MK-0616): 54.9%
- Tolerability ([3]; Study-001, single-dose oral administration): generally well tolerated
- Oral bioavailability [4]: demonstrated oral bioavailability
- solubility (Solubility): 7800 µg/mL
- solubility (Solubility; pH 7): > 7000 µg/mL
- Accumulation ratio (Day 14/Day 1) AUC0-24 [5, 8]: 1.90 (1.42, 2.55) h•nmol/L
- Accumulation ratio (Day 14/Day 1) C24 [5, 8]: 2.01 (1.51, 2.67) nmol/L
- Accumulation ratio (Day 14/Day 1) Cmax [5, 8]: 1.60 (1.17, 2.21) nmol/L
- Accumulation ratio (Day 14/Day 1) AUC0-24 [5, 9]: 1.46 (1.13, 1.88) h•nmol/L
- Accumulation ratio (Day 14/Day 1) C24 [5, 9]: 1.32 (1.03, 1.70) nmol/L
- Accumulation ratio (Day 14/Day 1) Cmax [5, 9]: 1.51 (1.15, 1.99) nmol/L
- Delay of Day 14 Tmax by low-fat breakfast 30 minutes prior to dose ([5]; 10 mg vs same dose fasting): approximately 6 hours
- Accumulation ratio (Day 14/Day 1) AUC0-24 [5, 10]: 1.97 (1.54, 2.54) h•nmol/L
- Accumulation ratio (Day 14/Day 1) C24 [5, 10]: 1.81 (1.42, 2.31) nmol/L
- Accumulation ratio (Day 14/Day 1) Cmax [5, 10]: 2.04 (1.56, 2.68) nmol/L
- Plasma accumulation ([5]; all doses evaluated in Study-003): approximately 2 fold
- level at time molar at 24 h ([5]; 20 mg once daily, C24, Day 14, 20 mg once daily fasted + 360 mg sodium caprate, n=9, footnote: median (min, max)): 11.1 nM
- level at time molar at 24 h ([5]; 20 mg, C24, Day 1, 20 mg once daily fasted + 360 mg sodium caprate, n=9, geometric mean (95% CI)): 6.13 nM
- AUC(0-t) ([5]; AUC0-24, Day 1, 20 mg once daily fasted + 360 mg sodium caprate, statin-treated, n=9, geometric mean (95% CI)): 0.142 µM·h
- AUC(0-t) ([5]; AUC0-24, Day 14, 20 mg once daily fasted + 360 mg sodium caprate, n=9, geometric mean (95% CI)): 0.28 µM·h
- Cmax ([5]; Day 1, 20 mg once daily fasted + 360 mg sodium caprate, n=9, geometric mean (95% CI)): 7.87 nM
- Cmax ([5]; Day 14, 20 mg once daily fasted + 360 mg sodium caprate, n=9, geometric mean (95% CI)): 16.1 nM
- Tmax ([5]; Day 14, all fasted doses): < 2 h
- Tmax ([5]; Day 14, 20 mg once daily fasted + 360 mg sodium caprate, n=9, median (min, max)): 1.8 h
- half-life ([5]; t1/2, Day 14, 20 mg once daily fasted + 360 mg sodium caprate, n=9, geometric mean (% geometric CV)): 244 h
- half-life ([5]; t1/2, range, Day 14, across dose regimens): 178 to 244 h
- Time to steady state ([5]; once daily dosing, all dosing regimens): by the end of the first week; also recorded: after 1 week
- Deaths or serious AEs ([6]; Study-003): No deaths or serious AEs
- Tolerability ([6]; Study-003, 14 days of daily oral dosing): generally well tolerated
- Drug-related AE: dizziness ([6]; Study-003, n=1): 3.2%
- Drug-related AE: dry mouth ([6]; Study-003, n=1): 3.2%
- Drug-related AE: dyspepsia ([6]; Study-003, n=1): 3.2%
- Drug-related AE: flushing ([6]; Study-003, n=1): 3.2%
- Drug-related AE: hunger ([6]; Study-003, n=1): 3.2%
- Drug-related AE: insomnia ([6]; Study-003, n=1): 3.2%
- Drug-related AE: gastroesophageal reflux disease ([6]; Study-003, n=2): 6.5%
- Participants with 1 or more drug-related AEs ([6]; Study-003, n=7 of 31): 22.6%
- Participants with 1 or more AEs ([6]; Study-003, n=21 of n=31 administered MK-0616): 67.7%
- Tolerability (monkeys): well tolerated
- Tolerability (rats): well tolerated
- Fold lower Cmax in the absence of 1,800 mg Labrasol vs same dose in the PE [7]: > 5 fold
- IC50 (PCSK9 in human plasma): 2.5 nM
